Test results as given in ChEMBL document CHEMBL4033790, “Design and Synthesis of Novel Deuterated Ligands Functionally Selective for the γ-Aminobutyric Acid Type A Receptor (GABAAR) α6 Subtype with Improved Metabolic Stability and Enhanced Bioavailability” (J Med Chem, 2018).
Values after ≈ are worked out from the molar mass of the structure shown.

Tests used:
[1] = target: GABA-A receptor; alpha-1/beta-3/gamma-2 (Homo sapiens) (UniProt P14867+P18507+P28472); test: Positive allosteric modulation of GABA-A receptor alpha1beta3gamma2 (unknown origin) expressed in Xenopus laevis oocytes assessed as potentiation of EC3 GABA induced currents up to 1 uM at -60 mV holding potential by electrophysiological method relative to GABA; format: cell-based
How it was run: (§1)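 Stage 5–6 defolliculated Xenopus oocytes were injected with 2.5 ng total mRNA per oocyte: α1, α2, α3 or α5 with β3 and γ2 at 1:1:5, and α4 or α6 with β3 and γ2 at 3:1:5. Oocytes were kept ≥36 h at 18 °C in NDE medium before recording. Compounds were co-applied with GABA titrated to EC3-5 for each oocyte. Curves were fitted with the Hill equation; mean ± SEM from ≥3 oocytes across two batches.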

[2] = Terminal elimination half-life in Wistar rat plasma at 2 mg/kg, iv administered as single dose by HPLC-MS/MS analysis; format: ADME, organism-based; conditions: read-out: beta t1/2 (converted)
How it was run: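 Male Wistar rats (250–350 g) received a single 2 mg/kg dose, by oral gavage or IV, from nanoemulsion formulations. Three rats per time point were sampled for plasma and brain at 5, 30, 120, 480 and 1440 min. Compound levels were measured by HPLC-MS/MS after solid-phase extraction; oral bioavailability was derived from plasma AUCs for the two routes.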

[3] = Metabolic stability in mouse liver microsomes assessed as parent compound remaining at 10 uM after 60 mins by LC-MS analysis; format: ADME, microsome; conditions: read-out: Stability
How it was run: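 The 60 min samples of the microsomal incubation (10 μM compound, human or mouse liver microsomes at 0.5 mg/mL, NADPH regenerating system, 37 °C) were analysed by LC-MS. Detection used SIM mode with dual ESI/APCI ionization, calibrated to the retention times and masses of the parent and its O-demethylated metabolites. Peak intensities were measured.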

[4] = target: GABA A receptor alpha-4/beta-3/gamma-2 (Homo sapiens) (UniProt P18507+P28472+P48169); test: Positive allosteric modulation of GABA-A receptor alpha4beta3gamma2 (unknown origin) expressed in Xenopus laevis oocytes assessed as potentiation of EC3 GABA induced currents up to 1 uM at -60 mV holding potential by electrophysiological method relative to GABA; format: cell-based; how it was run: as §1
[5] = Terminal elimination half-life in Wistar rat plasma at 10 mg/kg, ip administered as single dose by HPLC-MS/MS analysis; format: ADME, organism-based; conditions: read-out: beta t1/2 (converted)
How it was run: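 Male Wistar rats (250–350 g) received a single i.p. dose of 10 mg/kg as a 5 mg/ml suspension in 85% water, 14% propylene glycol and 1% Tween 80. Three rats per time point were sacrificed at 5, 20, 60, 180 and 720 min for plasma and brain. Samples were cleaned up by solid-phase extraction and quantified by HPLC-MS/MS.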

Brain = test: AUC (0 to 24 hrs) in Wistar rat brain at 2 mg/kg, iv administered as single dose by HPLC-MS/MS analysis; format: ADME, organism-based; set-up: time < 24 hr, dose 2 mg/kg, route intravenous; conditions: in vivo
[6] = target: GABA-A receptor; alpha-2/beta-3/gamma-2 (Homo sapiens) (UniProt P18507+P28472+P47869); test: Positive allosteric modulation of GABA-A receptor alpha2beta3gamma2 (unknown origin) expressed in Xenopus laevis oocytes assessed as potentiation of EC3 GABA induced currents up to 1 uM at -60 mV holding potential by electrophysiological method relative to GABA; format: cell-based; how it was run: as §1
[7] = AUC (0 to 24 hrs) in Wistar rat plasma at 2 mg/kg, iv administered as single dose by HPLC-MS/MS analysis; format: ADME, organism-based; set-up: dose 2 mg/kg, time < 24 hr, route intravenous
[8] = Solubility of the compound in 0.01M HCl at pH 2 after 2 hrs by LC-MS analysis; format: physicochemical; conditions: buffer, pH 2, 2 h
How it was run: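 10 mg compound dissolved in 2 mL DMAC; 10 μL of this added to 2 mL DI water (pH 7, sonicated) or 2 mL 0.01 M aq HCl (pH 2), held 2 h at 37 °C. Filtered through 0.45 micron filter, then quantified by LC-MS in SIM mode against calibration curves of standards in DMAC (n = 5); n=3.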

Liver = test: Half life in mouse liver microsomes at 10 uM by LC-MS/MS analysis; format: ADME, microsome
How it was run: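 Compound at 10 μM final was preincubated 5 min at 37 °C with NADPH regenerating system in phosphate buffer, pH 7.4. Human or mouse liver microsomes (0.5 mg/mL protein) were added to start the reaction. Samples were taken at 0 (no microsomes) and 10–60 min and measured by LC-MS/MS against an internal standard. Half-life = 0.693/k, with k the slope of ln peak-area ratio versus time. Three experiments, each in duplicate.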

Rattus norvegicus [9] = test: Toxicity in Wistar rat assessed as peripheral ring distance at 10 mg/kg, ip administered for 45 mins by cued water-maze method (reference value: 67.44 +/- 4.60%); format: organism-based; conditions: in vivo, 0.75 h
[10] = Drug metabolism in human liver microsomes assessed as CYP450 mediated-O-demethylated 7-hydroxy-2-[4-(trideuteriomethoxy)phenyl]-5H-pyrazolo[4,3-c]quinolin-3-one metabolite formation after 60 mins by LC-MS analysis; format: ADME; conditions: 1 h
How it was run: (§2)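 The 60-min samples from the human or mouse liver microsome incubations (10 µM compound, 0.5 mg/mL protein, NADPH regenerating system, 37 °C, pH 7.4) were run on LC-MS in SIM mode with dual ESI/APCI ionization. The method was calibrated to each component's retention time and mass, and the peak intensities of the parent and O-demethylated metabolites were measured.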

Rattus norvegicus [11] = test: Toxicity in Wistar rat assessed as open arm entries at 10 mg/kg, ip administered for 45 mins measured for 5 min by elevated plus maze apparatus method (reference value: 23.07 +/- 5.47%); format: organism-based; conditions: in vivo
Rattus norvegicus [12] = test: Toxicity in Wistar rat assessed as total distance traveled at 10 mg/kg, ip administered for 45 mins by cued water-maze method (reference value: 8.04 +/- 1.16 meter); format: organism-based; conditions: in vivo, 0.75 h
Rattus norvegicus [13] = test: Toxicity in Wistar rat assessed as average swim speed at 10 mg/kg, ip administered for 45 mins by cued water-maze apparatus method (reference value: 0.21 +/- 0.01 meter/s); format: organism-based; conditions: in vivo, 0.75 h
Rattus norvegicus [14] = test: Hyperlocomotor activity in Wistar rat assessed as total distance travelled at 10 mg/kg, ip after 60 mins; format: ADME, organism-based; conditions: in vivo, 1 h
Mus musculus = test: Hyperlocomotor activity in C57BL/6 mouse assessed as total distance travelled at 3 to 10 mg/kg, ip after 60 mins in presence of diazepam; format: ADME, organism-based; conditions: in vivo, 1 h
Rattus norvegicus [15] = test: Toxicity in Wistar rat assessed as total distance traveled at 10 mg/kg, ip administered for 45 mins measured for 5 min by elevated plus maze method (reference value: 6.71 +/- 0.56 meter); format: organism-based; conditions: in vivo
[16] = Drug metabolism in mouse liver microsomes assessed as CYP450 mediated-O-demethylated 7-hydroxy-2-[4-(trideuteriomethoxy)phenyl]-5H-pyrazolo[4,3-c]quinolin-3-one metabolite formation after 60 mins by LC-MS analysis; format: ADME; conditions: 1 h; how it was run: as §2

COc1ccc(-n2nc3c4ccc(OC)cc4[nH]cc-3c2=O)cc1
Activity [1]: < 0%
half-life [2]: 317 min
remaining at 1 h, 10 µM [3]: 80.3%
Activity [4]: < 0%
half-life [5]: 90.6 min
AUC (Brain): 857.8 ng·h/g
Activity [6]: < 0%
AUC(0-t) at 24 h [7]: 1890 ng·h/mL
solubility [8]: 27.8 µM (≈ 8.93 µg/mL)
t1/2 (Liver): 3.2 h

[2H]C([2H])([2H])Oc1ccc(-n2nc3c4ccc(OC)cc4[nH]cc-3c2=O)cc1
half-life [2]: 117 min
remaining at 1 h, 10 µM [3]: 92.8%
half-life [5]: 212 min
AUC (Brain): 573.46 ng·h/g
AUC(0-t) at 24 h [7]: 3000 ng·h/mL
Activity (Rattus norvegicus [9]): 67.2%
Drug metabolism [10]: Metabolite_Detected
Activity (Rattus norvegicus [11]): 22.36%
Activity (Rattus norvegicus [12]): 11.01 m
Activity (Rattus norvegicus [13]): 0.2 meter/s
Activity (Rattus norvegicus [14]): Toxic
Activity (Mus musculus): Toxic
Activity (Rattus norvegicus [15]): 5.84 m
Drug metabolism [16]: Metabolite_Detected
